Results on two molecules are retold here after ChEMBL document CHEMBL4390663, “Cationic biaryl 1,2,3-triazolyl peptidomimetic amphiphiles: synthesis, antibacterial evaluation and preliminary mechanism of action studies” (Eur J Med Chem, 2019).

Data set [1] deals with Enterococcus faecalis. Description: Antimicrobial activity against vancomycin-resistant Enterococcus faecalis incubated for 24 hrs by broth microdilution method. Format: functional.
Data set [2] relates to Staphylococcus aureus. Description: Antimicrobial activity against methicillin-resistant Staphylococcus aureus incubated for 24 hrs by broth microdilution method. Format: functional. The gist of the method: (§1)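 Broth microdilution per CLSI aerobic guidance in Mueller Hinton broth, ambient air, 35 °C for 24 h. DMSO stocks were diluted in water, then serially diluted with double-strength broth inoculum added, for final 0.25–128 μg/mL. […] MIC was read visually as the lowest concentration inhibiting growth; the modal value of triplicates was recorded.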
For orientation: Broth dilution looks for growth in wells or tubes with falling amounts of substance.

For data set [3], the system named is Acinetobacter baumannii. The data set can be described thus: Antimicrobial activity against Acinetobacter baumannii incubated for 24 hrs by broth microdilution method. Format: functional.
Data set [4] is described as follows: Haemolytic activity in sheep erythrocytes at 50 ug/ml incubated for 2 hrs under shaking condition relative to control. Format: ADME, cell-based, Ovis aries, Erythrocyte. To be noted: read-out: Activity. The gist of the method: (§2)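 Compounds in PBS mixed with washed sheep erythrocytes (2% final) at 5 or 50 μg/mL, rocked 2 h at 37 °C, centrifuged; supernatant absorbance at 540 nm. PBS-only value subtracted, then expressed relative to water lysis (100%). Triplicate, means reported.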

The subject of data set [5] is Clostridioides difficile. The data set can be described thus: Antimicrobial activity against Clostridium difficile incubated for 24 hrs by broth microdilution method. Format: functional.
Data set [6] concerns Staphylococcus aureus. Description: Antimicrobial activity against methicillin-resistant Staphylococcus aureus clinical isolate incubated for 18 hrs by CLSI method. Type of data set: functional.
Data set [7] concerns Enterococcus faecalis. The data set can be described thus: Antibacterial activity against Enterococcus faecalis ATCC 29212 incubated for 24 hrs by CLSI method. Type of data set: functional. To be noted: ATCC 29212, 24 h.
Data set [8] relates to Escherichia coli. Description: Induction of plasma membrane permeabilization in Escherichia coli NCTC 10418 at 32 ug/ml measured for 30 mins by propidium iodide staining based fluorescence assay relative to control. Format: functional. The gist of the method:
(§3)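 Mid-log cells (1.5 McFarland) with 4 µM propidium iodide, dark, room temperature: S. aureus in PBS 30 min; E. coli in 5 mM HEPES/20 mM glucose pH 7.2 for 60 min, then 100 mM KCl and 0.5 mM EDTA. Fluorescence (ex 544/em 615 nm) read ~8 min baseline, then ~30 min after compound at 32 µg/mL final.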

Data set [9] deals with Staphylococcus aureus. Description: Antimicrobial activity against Staphylococcus aureus ATCC 43300 incubated for 18 hrs by CLSI method. Format: functional. The note with it: ATCC 43300, 18 h.
The test system of data set [10] is Escherichia coli. The data set can be described thus: Antibacterial activity against Escherichia coli ATCC 25922 incubated for 18 hrs by CLSI method. Format: functional. To be noted: ATCC 25922, 18 h. The gist of the method: (§4)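 Screen run by CO-ADD: mid-log cultures in cation-adjusted MHB, 5 × 10^5 CFU/mL, compounds at up to 32 μg/mL in 1:2 serial dilutions (8 steps), final DMSO ≤0.5%, duplicate. 37 °C for 18 h without shaking; OD600 read against media-only and untreated-bacteria references. MIC = lowest concentration giving ≥80% inhibition; colistin standard.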

Data set [11] can be described thus: Haemolytic activity in sheep erythrocytes at 5 ug/ml incubated for 2 hrs under shaking condition relative to control. Type of data set: ADME, cell-based, Ovis aries, Erythrocyte. To be noted: read-out: Activity. The essentials:
as §2

Data set [12] relates to Staphylococcus aureus. The data set can be described thus: Antimicrobial activity against methicillin-resistant Staphylococcus aureus ATCC 43300 incubated for 18 hrs by CLSI method. Type of data set: functional. The note with it: ATCC 43300, 18 h.
The test system of data set [13] is Staphylococcus aureus. Description: Antibacterial activity against methicillin-resistant Staphylococcus aureus NCTC 10442 incubated for 24 hrs by CLSI method. Type of data set: functional. To be noted: NCTC 10442, 24 h. The gist of the method:
as §1

The test system of the next data set is Klebsiella pneumoniae. The data set can be described thus: Antibacterial activity against Klebsiella pneumoniae 700603 incubated for 18 hrs by CLSI method. Type of data set: functional. The note with it: Klebsiella pneumoniae, 700603, 18 h. The essentials: as §4
The test system of data set [14] is Staphylococcus aureus. Description: Antimicrobial activity against glycopeptide intermediate susceptible Staphylococcus aureus NRS17 incubated for 18 hrs by CLSI method. The note with it: NRS17, 18 h. Format: functional.
The test system of data set [15] is Staphylococcus aureus. The data set can be described thus: Antimicrobial activity against vancomycin resistant Staphylococcus aureus NARSA VRS10 incubated for 18 hrs by CLSI method. Format: functional. To be noted: NARSA VRS10, 18 h.
Data set [16] deals with Staphylococcus aureus. The data set can be described thus: Induction of plasma membrane permeabilization in Staphylococcus aureus ATCC 29213 at 32 ug/ml measured for 30 mins by propidium iodide staining based fluorescence assay relative to control. Format: functional. The gist of the method: as §3
Data set [17] deals with Escherichia coli. Description: Bactericidal activity against exponential phase of Escherichia coli NCTC 10418 assessed as reduction in bacterial count at 64 ug/ml measured at <= 120 mins by time-kill kinetics assay relative to control. Format: functional.
For data set [18], the system named is Staphylococcus aureus. The data set can be described thus: Induction of cytoplasmic membrane depolarization in Staphylococcus aureus ATCC 29213 at 32 ug/ml incubated for 30 mins by diSC35 staining based fluorescence assay relative to control. Format: functional. The essentials:
(§5)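 Mid-log cells (1.5 McFarland) loaded with 4 µM diSC3(5) in the dark at room temperature: S. aureus in PBS 30 min; E. coli in 5 mM HEPES/20 mM glucose pH 7.2 for 60 min, then 100 mM KCl and 0.5 mM EDTA. Baseline fluorescence (ex 620/em 670 nm) ~8 min, then compound added (final 32 µg/mL S. aureus, 64 µg/mL E. coli), tracked ~30 min.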

For data set [19], the system named is Staphylococcus aureus. Description: Bactericidal activity against exponential phase of Staphylococcus aureus ATCC 29213 assessed as reduction in bacterial count at 64 ug/ml measured at 2 hrs by time-kill kinetics assay. Type of data set: functional.
For data set [20], the system named is Staphylococcus aureus. The data set can be described thus: Antimicrobial activity against Staphylococcus aureus ATCC 29213 incubated for 24 hrs by CLSI method. Type of data set: functional. To be noted: ATCC 29213, 24 h. The essentials:
as §1

For data set [21], the system named is Staphylococcus aureus. The data set can be described thus: Antimicrobial activity against methicillin-resistant Staphylococcus aureus clinical isolate with reduced daptomycin susceptibility incubated for 18 hrs by CLSI method. Type of data set: functional.
For data set [22], the system named is Clostridioides difficile. Description: Antibacterial activity against Clostridium difficile NSW132 RT027 incubated for 48 hrs by CLSI method. The note with it: NSW132 RT027, 48 h. Type of data set: functional. The essentials: (§6)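 Broth microdilution per CLSI anaerobe method in pre-reduced (2-4 h) Brucella broth with haemin and vitamin K, 35 °C anaerobically for 48 h. Compounds from 5 mg/mL DMSO stocks, twofold dilutions in water mixed with double-strength broth; final 0.25–128 μg/mL. […] Triplicate; modal MIC read visually as lowest concentration inhibiting growth.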

Data set [23] concerns Streptococcus pneumoniae. The data set can be described thus: Antibacterial activity against MDR Streptococcus pneumoniae ATCC 700677 incubated for 18 hrs by CLSI method. Type of data set: functional. The note with it: ATCC 700677, 18 h.
The subject of data set [24] is Streptococcus pneumoniae. Description: Antibacterial activity against Streptococcus pneumoniae ATCC 49619 incubated for 24 hrs by CLSI method. Type of data set: functional. To be noted: ATCC 49619, 24 h. The essentials: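 CLSI broth microdilution in MHB with 2.5% lysed horse blood, 5% CO2, 35 °C, 24 h. Compounds from 5 mg/mL DMSO stocks diluted in water plus double-strength broth; final 0.25–128 μg/mL. […] Triplicate; modal MIC read visually as lowest growth-inhibiting concentration.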

A further data set has as its system Pseudomonas aeruginosa. The data set can be described thus: Antimicrobial activity against Pseudomonas aeruginosa ATCC 27853 incubated for 18 hrs by CLSI method. Type of data set: functional. To be noted: ATCC 27853, 18 h. The gist of the method: as §4
Data set [25] can be described thus: Cytotoxicity against human HEK293 cells assessed as reduction in cell growth incubated for 20 hrs by resazurin dye-based fluorometric assay. The gist of the method: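 HEK293 cells, 5000 per well in DMEM + 10% FBS, exposed to compounds (top 32 μg/mL, 1:2 serial dilution ×8, ≤0.5% DMSO, duplicate) for 20 h at 37 °C, 5% CO2. Resazurin added (2.3 μg/mL final), 3 h further; fluorescence ex 560/em 590 nm. CC50 from sigmoidal dose-response fit against log concentration; tamoxifen standard.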
In general terms: The colour change of resazurin is a common sign of viable cells or microbes.

In data set [26] the test system is Staphylococcus aureus. The data set can be described thus: Bactericidal activity against exponential phase of Staphylococcus aureus ATCC 29213 assessed as reduction in bacterial count at 64 ug/ml measured at <= 30 mins by time-kill kinetics assay relative to control. Format: functional.
The test system of data set [27] is Staphylococcus aureus. Description: Antimicrobial activity against glycopeptide intermediate susceptible/methicillin-resistant Staphylococcus aureus NRS1 incubated for 18 hrs by CLSI method. Format: functional. To be noted: NRS1, 18 h.
Data set [28] relates to Acinetobacter baumannii. The data set can be described thus: Antimicrobial activity against Acinetobacter baumannii ATCC 19606 incubated for 18 hrs by CLSI method. Format: functional. The note with it: ATCC 19606 = CIP 70.34 = JCM 6841, 18 h. The essentials: as §4
The subject of data set [29] is Clostridioides difficile. The data set can be described thus: Antibacterial activity against Clostridium difficile ATCC 700057 incubated for 48 hrs by CLSI method. To be noted: ATCC 700057, 48 h. Type of data set: functional. The essentials: as §6
Data set [30] deals with Enterococcus faecalis. The data set can be described thus: Antimicrobial activity against vancomycin-resistant Enterococcus faecalis clinical isolate incubated for 18 hrs by CLSI method. Format: functional.
Data set [31] concerns Escherichia coli. Description: Induction of cytoplasmic membrane depolarization in Escherichia coli NCTC 10418 at 64 ug/ml incubated for 30 mins by diSC35 staining based fluorescence assay relative to control. Type of data set: functional. The essentials: as §5

By MIC is commonly meant the smallest concentration in the dilution series that meets the test's criterion for growth inhibition. Higher therefore signals weaker potency. As a reminder, the CC50 is the concentration at which the toxic effect on the cells reaches its halfway point.

Regarding `CC(C)CCOc1ccc2ccccc2c1-c1c(OCC(=O)N[C@H](CCCCN)C(=O)N[C@H](CCCNC(=N)N)Cn2cc(CC3CCCCC3)nn2)ccc2ccccc12.Cl.Cl`, the MIC was 4 µg/mL with Enterococcus faecalis [1], 2 µg/mL in the data set on Staphylococcus aureus [2], 4 µg/mL in the data set on Acinetobacter baumannii [3] and 4 µg/mL with Clostridioides difficile [5]. Moreover, the hemolysis at 2 h, 50 ug/ml in [4] worked out at 78%.

In the case of `CC(C)CCOc1ccc2ccccc2c1-c1c(OCc2cn(C[C@@H](CCCCN)NC(=O)[C@@H](CCCNC(=N)N)NC(=O)CCc3ccccc3)nn2)ccc2ccccc12.Cl.Cl`, the MIC was 4 µg/mL with Staphylococcus aureus [6]; 4 µg/mL in the data set on Enterococcus faecalis [7]; 2 µg/mL with Staphylococcus aureus [9]; 8 µg/mL in the data set with Escherichia coli [10]; 1 to 2 µg/mL in the data set on Staphylococcus aureus [12]; 4 µg/mL in the data set with Staphylococcus aureus [13]. For the same molecule, the MIC in the data set with Klebsiella pneumoniae is 32 µg/mL; with Staphylococcus aureus [14], 2 µg/mL; against Staphylococcus aureus [15], 2 µg/mL; in the data set with Staphylococcus aureus [20] it was 4 µg/mL; in the data set with Staphylococcus aureus [21], 2 to 4 µg/mL; against Clostridioides difficile [22] it was 32 µg/mL. The MIC was 1 to 2 µg/mL in the data set on Streptococcus pneumoniae [23]; 4 µg/mL against Streptococcus pneumoniae [24]; 16 µg/mL with Pseudomonas aeruginosa; 2 to 4 µg/mL in the data set on Staphylococcus aureus [27]; 32 µg/mL with Acinetobacter baumannii [28]; 16 µg/mL in the data set with Clostridioides difficile [29]. In addition, the MIC with Enterococcus faecalis [30] was 2 µg/mL. For the same molecule, the Activity in the data set on Escherichia coli [8] is 25 - 40%; in the data set with Staphylococcus aureus [16], 600%; in the data set with Escherichia coli [17] it was “>=3 log10CFU/ml”; with Staphylococcus aureus [18], 120 - 180%; with Staphylococcus aureus [19] it was under 1000 CFU/mL; in the data set on Staphylococcus aureus [26], “>=3 log10CFU/ml”. For the same molecule, in the data set on Escherichia coli [31], the Activity is on record as 460 - 900%. Besides, the hemolysis at 2 h, 5 ug/ml in data set [11] was found to be 1.1%. In data set [4], the hemolysis at 2 h, 50 ug/ml came out at 94.2%. Also, the CC50 at 20 h in data set [25] stood at 27.4 µg/mL.
